Measurements from ChEMBL document CHEMBL3045256, “Design, synthesis, structure, and acaricidal/insecticidal activity of novel spirocyclic tetronic acid derivatives containing an oxalyl moiety” (2011).

Assays:
Assay type in all cases: functional
[1] = system: Mythimna separata; assay: Stomach toxicity against fourth-instar larval stage of Mythimna separata (Oriental armyworm) in compound-pretreated corn leaves assessed as mortality at 600 mg/kg at 25 +/-1 degC after 4 days
Summary of the method: (§1)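 Foliar application to oriental armyworm. Single corn leaves were laid on moistened filter paper in Petri dishes. Bioassays were run at 25 ± 1 °C.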

[2] = system: Helicoverpa armigera; assay: Stomach toxicity against third-instar larval stage of Helicoverpa armigerain compound-pretreated corn leaves assessed as mortality at 600 mg/kg at 25 +/-1 degC after 4 days by leaf-dip method
Summary of the method: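 Leaf-dip assay on cotton bollworm. Corn leaves were dipped in test solution and air-dried. The treated pieces were placed individually into 24-hole boxes. Run at 25 ± 1 °C.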

[3] = system: Ostrinia nubilalis; assay: Stomach toxicity against third-instar larval stage of Ostrinia nubilalis (European corn borer) in corn leaves assessed as mortality at 600 mg/kg at 25 +/-1 degC treated for 3-5 secs before larval infestation after 4 days by leaf-dip method; conditions: 96 h
Summary of the method: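 Corn leaf disks (about 5 cm) were dipped for 3–5 s and air-dried. Each disk was placed in a 7 cm glass vessel with 10 third-instar corn borer larvae. Percentage mortality was scored 4 days after treatment. Controls were acetone-treated leaves. Run at 25 ± 1 °C.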

[4] = system: Tetranychus cinnabarinus; assay: Acaricidal activity against larvae of Tetranychus cinnabarinus (carmine spider mite) in sieva bean leaves assessed as mortality at 10 mg/kg at 25 +/-1 degC treated for 3 secs measured after 4 days; conditions: 96 h
[5] = system: Tetranychus cinnabarinus; assay: Acaricidal activity against eggs of Tetranychus cinnabarinus (carmine spider mite) in sieva bean leaves assessed as mortality at 5 mg/kg at 25 +/-1 degC treated for 3 secs measured after 4 days; conditions: 96 h
[6] = system: Tetranychus cinnabarinus; assay: Acaricidal activity against eggs of Tetranychus cinnabarinus (carmine spider mite) in sieva bean leaves assessed as mortality at 2.5 mg/kg at 25 +/-1 degC treated for 3 secs measured after 4 days; conditions: 96 h
[7] = system: Tetranychus cinnabarinus; assay: Acaricidal activity against larvae of Tetranychus cinnabarinus (carmine spider mite) in sieva bean leaves assessed as mortality at 5 mg/kg at 25 +/-1 degC treated for 3 secs measured after 4 days; conditions: 96 h
[8] = system: Tetranychus cinnabarinus; assay: Acaricidal activity against eggs of Tetranychus cinnabarinus (carmine spider mite) in sieva bean leaves assessed as mortality at 0.25 mg/kg at 25 +/-1 degC treated for 3 secs measured after 4 days; conditions: 96 h
[9] = system: Plutella xylostella; assay: Stomach toxicity against third-instar larval stage of Plutella xylostella (diamondback moth) in cabbage leaves assessed as mortality at 200 mg/kg at 25 +/-1 degC treated for 3 secs before larval infestation after 4 days by leaf-dip method; conditions: 96 h
Summary of the method: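 Cabbage leaf disks (6 cm × 2 cm) were dipped in test solution for 3 s and air-dried. Each disk was placed in a glass tube and given seven third-instar diamondback moth larvae. Percentage mortality was scored after 4 days. Controls were water and dimethylformamide. Each treatment was done three times at 25 ± 1 °C.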

[10] = system: Tetranychus cinnabarinus; assay: Acaricidal activity against eggs of Tetranychus cinnabarinus (carmine spider mite) in sieva bean leaves assessed as mortality at 1 mg/kg at 25 +/-1 degC treated for 3 secs measured after 4 days; conditions: 96 h
[11] = system: Tetranychus cinnabarinus; assay: Acaricidal activity against larvae of Tetranychus cinnabarinus (carmine spider mite) in sieva bean leaves assessed as mortality at 2.5 mg/kg at 25 +/-1 degC treated for 3 secs measured after 4 days; conditions: 96 h
[12] = system: Tetranychus cinnabarinus; assay: Acaricidal activity against larvae of Tetranychus cinnabarinus (carmine spider mite) in sieva bean leaves assessed as mortality at 1 mg/kg at 25 +/-1 degC treated for 3 secs measured after 4 days; conditions: 96 h
[13] = system: Tetranychus cinnabarinus; assay: Acaricidal activity against eggs of Tetranychus cinnabarinus (carmine spider mite) in sieva bean leaves assessed as mortality at 0.5 mg/kg at 25 +/-1 degC treated for 3 secs measured after 4 days; conditions: 96 h
[14] = system: Tetranychus cinnabarinus; assay: Acaricidal activity against larvae of Tetranychus cinnabarinus (carmine spider mite) in sieva bean leaves assessed as mortality at 0.5 mg/kg at 25 +/-1 degC treated for 3 secs measured after 4 days; conditions: 96 h
[15] = system: Tetranychus cinnabarinus; assay: Acaricidal activity against eggs of Tetranychus cinnabarinus (carmine spider mite) in sieva bean leaves assessed as mortality at 0.05 mg/kg at 25 +/-1 degC treated for 3 secs measured after 4 days; conditions: 96 h
[16] = system: Mythimna separata; assay: Stomach toxicity against fourth-instar larval stage of Mythimna separata (Oriental armyworm) in compound-pretreated corn leaves assessed as mortality at 50 mg/kg at 25 +/-1 degC after 4 days; summary of the method: as §1
[17] = system: Tetranychus cinnabarinus; assay: Acaricidal activity against eggs of Tetranychus cinnabarinus (carmine spider mite) in sieva bean leaves assessed as mortality at 0.1 mg/kg at 25 +/-1 degC treated for 3 secs measured after 4 days; conditions: 96 h
[18] = system: Mythimna separata; assay: Stomach toxicity against fourth-instar larval stage of Mythimna separata (Oriental armyworm) in compound-pretreated corn leaves assessed as mortality at 100 mg/kg at 25 +/-1 degC after 4 days; summary of the method: as §1
[19] = system: Tetranychus cinnabarinus; assay: Acaricidal activity against eggs of Tetranychus cinnabarinus (carmine spider mite) in sieva bean leaves assessed as mortality at 25 +/-1 degC treated for 3 secs measured after 4 days
[20] = system: Tetranychus cinnabarinus; assay: Toxicity ratio of spiromesifen LC50 to compound LC50 for eggs of Tetranychus cinnabarinus (carmine spider mite) treated for 3 secs measured after 4 days

| Compound | mortality at 600 mg/kg [1] [%] | mortality at 600 mg/kg [2] [%] | mortality at 600 mg/kg [3] [%] | mortality at 10 mg/kg [4] [%] | mortality at 5 mg/kg [5] [%] | mortality at 2.5 mg/kg [6] [%] | mortality at 5 mg/kg [7] [%] | mortality at 0.25 mg/kg [8] [%] | mortality at 200 mg/kg [9] [%] | mortality at 1 mg/kg [10] [%] | mortality at 2.5 mg/kg [11] [%] | mortality at 1 mg/kg [12] [%] | mortality at 0.5 mg/kg [13] [%] | mortality at 0.5 mg/kg [14] [%] | mortality at 0.05 mg/kg [15] [%] | mortality at 50 mg/kg [16] [%] | mortality at 0.1 mg/kg [17] [%] | mortality at 100 mg/kg [18] [%] | LC50 [19] [mg/kg] | RatioLC50 [20] |
| --- | --- | --- | --- | --- | --- | --- | --- | --- | --- | --- | --- | --- | --- | --- | --- | --- | --- | --- | --- | --- |
| Cc1cc(C)c(C2=C(OC(=O)C(=O)N3CCCC3)C3(CCCC3)OC2=O)c(C)c1 | 40 | 30 | 30 | 40 | 70 | 30 | 0 | – | – | – | – | – | – | – | – | – | – | – | – | – |
| Cc1cc(C)c(C2=C(OC(=O)C(=O)N(C)c3ccccc3)C3(CCCC3)OC2=O)c(C)c1 | 80 | 50 | 30 | 80 | 100 | 100 | 70 | 50 | 70 | 100 | 40 | 0 | 100 | – | – | – | – | – | – | – |
| CCN(C(=O)C(=O)OC1=C(c2c(C)cc(C)cc2C)C(=O)OC12CCCC2)c1ccccc1 | 40 | 40 | 40 | 100 | 100 | 100 | 100 | 30 | – | 90 | 90 | 80 | 50 | 60 | – | – | – | – | – | – |
| CCN(C(=O)C(=O)OC1=C(c2c(C)cc(C)cc2C)C(=O)OC12CCCC2)c1ccc(C)cc1C | 30 | 20 | 20 | 100 | 100 | 90 | 100 | – | – | 70 | 90 | 60 | 30 | 20 | – | – | – | – | – | – |
| CCN(C(=O)C(=O)OC1=C(c2c(C)cc(C)cc2C)C(=O)OC12CCCC2)c1ccc(Br)cc1 | 80 | 30 | 40 | 100 | 100 | 100 | 100 | 40 | – | 90 | 100 | 90 | 60 | 50 | – | – | – | – | – | – |
| CCN(C(=O)C(=O)OC1=C(c2c(C)cc(C)cc2C)C(=O)OC12CCCC2)c1ccc(C(F)(F)F)cc1 | 50 | 10 | 30 | 100 | 100 | 90 | 100 | 60 | – | 90 | 80 | 50 | 80 | 40 | – | – | – | – | – | – |
| CCOC(=O)C(=O)OC1=C(c2c(C)cc(C)cc2C)C(=O)OC12CCCC2 | 80 | 10 | 20 | 50 | 20 | – | 0 | – | 70 | – | – | – | – | – | – | – | – | – | – | – |
| Cc1cc(C)c(C2=C(OC(=O)CC(C)(C)C)C3(CCCC3)OC2=O)c(C)c1 [SPIROMESIFEN] | – | 50 | 60 | 100 | 100 | 100 | 100 | 60 | 70 | 90 | 100 | 90 | 90 | 90 | 0 | 60 | 20 | 100 | 0.1567 | 1 |
